Bioassay records deposited in PubChem by several laboratories.
Lmaj promast – reduces viability of Leishmania major promastigotes. resazurin fluorescence viability. inhibition, % at 10 µM. 200,000 tested, 9% active. AID 1063;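 note: promastigotes grown with compound for 44 hours at 28 °C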
CHOP inh – CHOP inhibition in unfolded protein response. 220,000 tested, 3.8% active. CHO-K1 CHOP-promoter luciferase, tunicamycin-induced, 15-18 h. inhibition, % at 10 µM. AID 2732;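 active = compounds that reduced the stress-induced luciferase reporter signal by more than about 70% of percent inhibition, limit read from the data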
Arbovirus anti – arbovirus infection inhibition; arbovirus infection cell-based antiviral screen; inhibition, % at 10 µM; 200,000 tested, 0.37% active; AID 1251; in the data active = inhibition above about 30%
Rad51 HR inh – blocks human Rad51 in homologous recombination; Q06609; hRad51 DNA strand exchange, fluorescence dequenching; inhibition, % at 10 µM; 200,000 tested, 0.085% active; AID 1385;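 active = inhibition above 40% at the single screening dose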
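material = hRad51 filaments on single-stranded DNA | reagent = Donor/quencher-labelled 47-bp dsDNA substrate | compound = 10 µM final, single point | schedule = strand-exchange reaction 15 min at room temperature | measured by = fluorescein emission 520 nm, excitation 485 nm | read-out basis = % inhibition versus plate control and blank means | benchmarks = plate controls and plate blanks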
PKD1 inh – PKD1 (human) kinase inhibition | Q15139 | PKD1 kinase fluorescence polarization assay | inhibition, % (concentration not given with the values) | 200,000 tested, 0.056% active | AID 797
Wee1 stabilizer – blocks degradation of human Wee1 kinase. reporter increase, % at 5 µM. 220,000 tested, 1.2% active. HeLa Luc-Wee1K328M stability, luciferase luminescence; 100% = proteasome inhibitor MG132 effect. AID 1321. P30291;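 active = activation above the mean of all tested compounds plus 3 SD, set per screening run, cut at about 8.8% in these data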;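 note: cells exposed to compound for 20 h before luminescence read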
Target sequence (P30291 whole entry K328M): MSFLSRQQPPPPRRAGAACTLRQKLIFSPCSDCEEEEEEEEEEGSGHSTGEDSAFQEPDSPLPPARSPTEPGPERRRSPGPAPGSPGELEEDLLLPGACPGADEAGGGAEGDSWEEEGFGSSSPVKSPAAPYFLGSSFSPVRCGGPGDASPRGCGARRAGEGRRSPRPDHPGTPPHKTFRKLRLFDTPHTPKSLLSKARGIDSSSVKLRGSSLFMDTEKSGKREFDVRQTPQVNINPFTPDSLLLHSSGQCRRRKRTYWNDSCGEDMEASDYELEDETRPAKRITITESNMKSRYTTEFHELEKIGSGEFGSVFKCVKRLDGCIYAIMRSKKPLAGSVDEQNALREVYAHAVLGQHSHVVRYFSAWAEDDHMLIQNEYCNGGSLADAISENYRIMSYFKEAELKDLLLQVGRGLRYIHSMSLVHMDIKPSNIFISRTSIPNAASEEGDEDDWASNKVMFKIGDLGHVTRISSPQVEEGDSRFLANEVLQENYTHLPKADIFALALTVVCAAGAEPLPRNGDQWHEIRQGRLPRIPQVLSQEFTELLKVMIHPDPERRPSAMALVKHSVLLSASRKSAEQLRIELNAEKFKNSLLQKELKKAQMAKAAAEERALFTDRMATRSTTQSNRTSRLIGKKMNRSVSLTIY
Numbers stand for hits; n = inactive; x = no result given. This is a sample that favours compounds with a hit; in the whole collection about 12% have one here. Cut-off read from the data, not from the text of the source, unless noted: active = inhibition above about 50%; inactive = the rest.

SMILES | Lmaj promast | CHOP inh | Arbovirus anti | Rad51 HR inh | PKD1 inh | Wee1 stabilizer
CCCNc1cc(C)oc(=O)c1C(=O)CCC | n | n | n | n | n | n
COc1cc(C2CC(=O)Nc3c2c(=O)nc2c(C)cccn32)cc(OC)c1OC (stereo unspecified) | n | n | n | n | n | n
CCCCNC(=O)CSc1nc2cc3c(cc2c(=O)n1CCC(=O)NCCc1ccc(OC)c(OC)c1)OCO3 | 52 | n | n | n | n | n
CCCn1c(=O)c(C(=O)N/N=C/c2ccc(F)cc2)c(O)c2ccccc21 | x | n | x | x | x | n
O=C1c2ccccc2-n2c1nc1ccccc1c2=O | 100 | n | n | n | n | n
CC1CCCCN1S(=O)(=O)c1ccc(C(=O)Nc2ccccc2-c2nc3ccccc3[nH]2)cc1 (stereo unspecified) | n | n | n | x | n | 11
O=C(CCC(=O)Nc1ccccc1)NNS(=O)(=O)c1ccccc1[N+](=O)[O-] | n | n | n | n | n | n
COc1ccc(N/N=C(/C)c2cnnc(-c3ccccc3)n2)cc1 | n | n | n | x | n | n
COc1ccc(CNc2nc(-c3cccnc3)nn2S(C)(=O)=O)cc1 | n | n | n | x | n | n
CCC(C)(C)n1nnnc1C(c1ccccc1)N1CCc2ccccc2C1 (stereo unspecified) | 77 | n | n | n | n | n
O=C1C2C(C(=O)N1/N=C/c1ccc([N+](=O)[O-])o1)C1C=CC2C12CC2 (stereo unspecified) | 90 | n | n | x | n | n
O=C(CSc1nnc(-c2ccncc2)n1Cc1ccco1)c1ccc(Cl)cc1 | n | n | n | n | n | n
N#C/C(=N\Nc1ccc(F)cc1)C(=N)N1CCCCCC1 | n | n | n | n | n | n
O=C1c2cccnc2C(Nc2ccc(F)c(Cl)c2)N1Cc1cccs1 (stereo unspecified) | n | n | n | n | n | n
CN(CCCN1CCOCC1)Cc1nc(-c2ccccc2)no1 | 78 | n | n | n | n | n
COc1ccc(CCC(=O)N2CCCSC2=Nc2ccc(C(C)=O)cc2)cc1 | 97.8 | n | n | n | n | n
CC(C)S(=O)(=O)c1cnc(N2CCOCC2)nc1N | x | n | x | n | x | n
CCCCCCn1c(-c2cccs2)n[nH]c1=S | n | n | n | n | n | n
Cc1cc(C=C2C(=O)c3ccccc3C2=O)c(C)n1-c1ccc(C(=O)O)cc1 | n | n | n | n | n | n
CO/N=C(\Cn1ncc(N2CCCC2)c(Br)c1=O)c1ccc(Cl)cc1 | 70.7 | n | n | n | n | n
COc1ccc(C2c3c(-c4ccccc4O)n[nH]c3C(=O)N2CCc2ccc(OC)c(OC)c2)cc1 (stereo unspecified) | 89 | n | n | n | n | n
CCOC(=O)c1c(NC(=O)/C=C/C(=O)O)sc(C)c1-c1ccc(Cl)cc1 | n | n | n | n | n | n
CCOc1cc(S(=O)(=O)NCc2ccncc2)ccc1Cl | n | n | n | n | n | n
CC1(C)CC(=O)C(C=Nc2ccccc2Sc2ccccc2)=C(O)C1 | 71 | n | n | n | n | n
Cc1cccc(NC(=O)c2ccc([N+](=O)[O-])o2)c1C | 97.2 | n | n | n | n | n
SMILES | Lmaj promast | CHOP inh | Arbovirus anti | Rad51 HR inh | PKD1 inh | Wee1 stabilizer
CC(C)CN(Cc1cc(=O)oc2cc3c(cc12)CCCC3)CC(C)C | x | n | x | n | x | n
Cc1ccc(/C=N/NC(=O)CN(Cc2ccccc2)S(=O)(=O)c2ccc3c(c2)OCCO3)cc1 | 95 | n | n | x | n | n
CCNc1nc(NC(C)(C)C)nc(N(CC)n2cnnc2)n1 | n | n | n | n | n | n
O=C(NCCc1c[nH]c2ccccc12)c1cc(S(=O)(=O)N2CCCCC2)ccc1N1CCOCC1 | 64.6 | n | n | n | n | n
C=CCn1c(CSCc2ccc(Cl)cc2Cl)nnc1SCC(=O)Nc1ccc(C(=O)O)cc1 | x | n | x | n | x | n
COc1ccc(/C=N/NC(=O)CN(c2ccc(OC)cc2)S(=O)(=O)c2ccccc2)cc1 | n | n | n | x | n | n
NNC(=O)CCN(Cc1ccco1)S(=O)(=O)c1ccc(Cl)cc1 | x | n | x | n | x | n
C=CCc1ccccc1OCC(CN1CCCCC1)OC(C)=O (stereo unspecified) | 65 | n | n | n | n | n
CN(C)CCNc1nc2sc3c(c2c(=O)n1-c1ccc(F)cc1)CCCCC3 | x | n | x | n | x | n
COC(=O)c1nc2n(n1)C(c1cc(OC)ccc1OC)C(C(=O)OC1CCCCC1)=C(C)N2 (stereo unspecified) | n | 80 | n | n | n | n
O=C(Cc1ccccc1)N1CCN=C1SCc1ccc([N+](=O)[O-])cc1 | 93 | n | n | n | n | n
COc1ccc2c(c1)CCc1c(C(=O)NCCCn3ccnc3)noc1-2 | 100.0 | n | n | n | n | n
COc1ccc(/C=C/C(=O)N2CCC(c3ccccc3)C2)cc1 (stereo unspecified) | n | n | n | n | n | n
Nc1ncnc2c1ncn2[C@@H]1O[C@H](COP(=O)(O)OP(=O)(O)OP(=O)(O)OP(=O)(O)OC[C@@H]2O[C@H](n3cnc4c(N)ncnc43)C(O)[C@@H]2O)[C@H](O)C1O (stereo partly specified) | x | n | x | x | x | x
COc1cccc(C(=O)NCC2CCN(c3ccc(S(=O)(=O)N4CCOCC4)cc3)CC2)c1 | 64.4 | n | n | n | n | n
O=C(Nc1cc(S(=O)(=O)N2CCCCC2)ccc1N1CCOCC1)c1cc(=O)[nH]c2ccccc12 | x | n | x | n | x | n
C=C(C)C1CC=C(C)/C(=N/NC(=O)COc2ccc(C)cc2)C1 (stereo unspecified) | n | 70 | n | n | n | n
CC1=CCC2C(=O)N(CCc3c[nH]c4ccccc34)C(=O)C2C1 (stereo unspecified) | 97.9 | n | n | n | n | n
Cc1ccccc1NC(=O)c1c(-c2ccccc2)noc1C | n | n | n | n | n | n
O=C(O)CCNC(=O)c1ccc(NC(=O)Cc2ccc(Cl)cc2)cc1 | n | n | n | n | n | n
C=CCc1ccccc1OCC(O)CN1CCN(c2ccccc2F)CC1 (stereo unspecified) | 69 | 78 | n | x | n | n
O=C(Cn1cc([N+](=O)[O-])nc1[N+](=O)[O-])N1CCN(c2ccccc2)CC1 | 100 | n | n | n | n | n
COc1ccc(C(C(=O)NC2CCCCC2)N(C(=O)CCl)c2ccc(OC)cc2)cc1 (stereo unspecified) | 93 | n | n | n | n | n
O=C(CSc1nc2ccccc2o1)NCc1ccc2c(c1)OCO2 | n | 79 | n | n | n | n
O=C(NC1CCCC1)C(c1ccc(F)cc1)N(Cc1ccc(F)cc1)C(=O)CCl (stereo unspecified) | 100 | 92 | n | n | n | n
COc1cccc(-c2nnc(NC(=O)c3ccc4ncsc4c3)o2)c1 | 82.4 | n | n | n | n | n
Cc1sc(NC(=O)CSC2=NCCS2)nc1-c1ccccc1 | n | 72.6 | n | n | n | n
